The values below come from ChEMBL document CHEMBL5120908, “Diterpenoid Constituents of Psiadia punctulata and Evaluation of Their Antimicrobial Activity” (2022).

SMILES strings stand for the structures. Values after ≈ are worked out from the molar mass of the structure shown. Active and inactive are the calls of the source. Bounds are passed on as bounds.

In assay [1] the test system is Streptococcus mutans. The assay is described as follows: Antibacterial activity against Streptococcus mutans ATCC 25175 assessed as inhibition of efflux pump by measuring […] in accumulation of ethidium bromide at 0.6 ug/ml and measured after 60 mins by fluorescence assay. The format is functional, organism-based. As to conditions: dose 0.6 µg/ml. In short, it runs like this: (§1)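 EtBr accumulation in S. mutans grown overnight in BHI at 37 °C. Cells were washed twice and resuspended in PBS at OD600 0.6 with 0.4% glucose and 2 μg/mL EtBr (final). Psiadin was tested at 25 and 50 μg/mL, chlorhexidine at 0.6 μg/mL, and psiadin combined with chlorhexidine. DMSO and MeOH (0.5% each) served as negative controls. Fluorescence (ex 525/em 605 nm) was read every 60 s for 60 min at 37 °C.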

Assay [2] relates to Staphylococcus aureus. The experiment in a line: Antibacterial activity against Staphylococcus aureus ATCC 23235 incubated for 48 hrs by checkerboard assay. The format is functional. The gist of the method:
(§2)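 Checkerboard: psiadin at 0, 25, 50, 100, 200 μg/mL crossed with chlorhexidine at 5, 2.5, 1.25, 0.6, 0.3, 0 μg/mL. Broth microdilution MIC was read as the lowest concentration with no visible growth (A600). L. plantarum grew in MRS and T. denticola in BHI, both anaerobic at 37 °C. S. aureus and S. mutans grew in aerobic BHI at 37 °C. FIC index calculated from combination versus single-agent MICs.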

Assay [3] has as its system Streptococcus mutans. The assay is described as follows: Antibacterial activity against Streptococcus mutans ATCC 25175 incubated for 48 hrs by checkerboard assay. The format is functional. The gist of the method: as §2
In assay [4] the test system is Lactiplantibacillus plantarum. The experiment in a line: Antibacterial activity against Lactobacillus plantarum ATCC 8014 incubated for 48 hrs by checkerboard assay. The format is functional. The gist of the method:
as §2

The test system of assay [5] is Treponema denticola. The assay is described as follows: Antibacterial activity against Treponema denticola ATCC 35405 incubated for 48 hrs by checkerboard assay. The format is functional. In short, it runs like this: as §2
The subject of assay [6] is Staphylococcus aureus. The assay is described as follows: Antibacterial activity against Staphylococcus aureus ATCC 23235 incubated for 48 hrs by spectrophotometric analysis. The format is functional.
Assay [7] relates to Streptococcus mutans. The experiment in a line: Antibacterial activity against Streptococcus mutans ATCC 25175 incubated for 48 hrs by spectrophotometric analysis. The format is functional.
In assay [8] the test system is Treponema denticola. The assay is described as follows: Antibacterial activity against Treponema denticola ATCC 35405 incubated for 48 hrs by spectrophotometric analysis. The format is functional. The gist of the method:
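Broth microdilution MIC: fractions tested at 20–200 μg/mL and pure compounds at 10–200 μg/mL, each with 0.5 × 10^5 CFU/mL inoculum. S. aureus and S. mutans grew aerobically in BHI at 37 °C for 24 h. T. denticola grew anaerobically in BHI at 37 °C for 48 h. Read by A600. MIC is the lowest concentration inhibiting visible growth. Blank and DMSO vehicle controls were included; triplicate.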

Assay [9] concerns Staphylococcus aureus. The experiment in a line: Potentiation of antimicrobial activity against Staphylococcus aureus ATCC 23235 assessed as chlorhexidine MIC at 25 ug/ml incubated for 48 hrs by checkerboard assay. The format is functional. As to conditions: dose 25 µg/ml. The gist of the method: as §2
Assay [10] concerns Streptococcus mutans. The assay is described as follows: Potentiation of antimicrobial activity against Streptococcus mutans ATCC 25175 assessed as chlorhexidine MIC at 25 ug/ml incubated for 48 hrs by checkerboard assay. The format is functional. As to conditions: dose 25 µg/ml. The gist of the method:
as §2

The test system of assay [11] is Lactiplantibacillus plantarum. The assay is described as follows: Potentiation of antimicrobial activity against Lactobacillus plantarum ATCC 8014 assessed as chlorhexidine MIC at 25 ug/ml incubated for 48 hrs by checkerboard assay. The format is functional. As to conditions: dose 25 µg/ml. The gist of the method:
as §2

Assay [12] has as its system Treponema denticola. The experiment in a line: Potentiation of antimicrobial activity against Treponema denticola ATCC 35405 assessed as chlorhexidine MIC at 25 ug/ml incubated for 48 hrs by checkerboard assay. As to conditions: dose 25 µg/ml. The format is functional. The gist of the method: as §2
In assay [13] the test system is Staphylococcus aureus. The experiment in a line: Potentiation of antimicrobial activity against Staphylococcus aureus ATCC 23235 assessed as chlorhexidine MIC at 50 ug/ml incubated for 48 hrs by checkerboard assay. The format is functional. As to conditions: dose 50 µg/ml. In short, it runs like this:
as §2

Assay [14] deals with Streptococcus mutans. The experiment in a line: Potentiation of antimicrobial activity against Streptococcus mutans ATCC 25175 assessed as chlorhexidine MIC at 50 ug/ml incubated for 48 hrs by checkerboard assay. The format is functional. As to conditions: dose 50 µg/ml. The gist of the method: as §2
Assay [15] concerns Lactiplantibacillus plantarum. The experiment in a line: Potentiation of antimicrobial activity against Lactobacillus plantarum ATCC 8014 assessed as chlorhexidine MIC at 50 ug/ml incubated for 48 hrs by checkerboard assay. The format is functional. As to conditions: dose 50 µg/ml. The gist of the method:
as §2

For assay [16], the system named is Treponema denticola. The experiment in a line: Potentiation of antimicrobial activity against Treponema denticola ATCC 35405 assessed as chlorhexidine MIC at 50 ug/ml incubated for 48 hrs by checkerboard assay. The format is functional. As to conditions: dose 50 µg/ml. The gist of the method: as §2
The test system of assay [17] is Staphylococcus aureus. The experiment in a line: Potentiation of antimicrobial activity against Staphylococcus aureus ATCC 23235 assessed as chlorhexidine MIC at 100 ug/ml incubated for 48 hrs by checkerboard assay. The format is functional. As to conditions: dose 100 µg/ml. In short, it runs like this: as §2
Assay [18] concerns Streptococcus mutans. The assay is described as follows: Potentiation of antimicrobial activity against Streptococcus mutans ATCC 25175 assessed as chlorhexidine MIC at 100 ug/ml incubated for 48 hrs by checkerboard assay. The format is functional. As to conditions: dose 100 µg/ml. The gist of the method: as §2
Assay [19] concerns Lactiplantibacillus plantarum. The assay is described as follows: Potentiation of antimicrobial activity against Lactobacillus plantarum ATCC 8014 assessed as chlorhexidine MIC at 100 ug/ml incubated for 48 hrs by checkerboard assay. The format is functional. As to conditions: dose 100 µg/ml. In short, it runs like this:
as §2

The subject of assay [20] is Treponema denticola. The assay is described as follows: Potentiation of antimicrobial activity against Treponema denticola ATCC 35405 assessed as chlorhexidine MIC at 100 ug/ml incubated for 48 hrs by checkerboard assay. The format is functional. As to conditions: dose 100 µg/ml. The gist of the method:
as §2

The subject of assay [21] is Staphylococcus aureus. The assay is described as follows: Potentiation of antimicrobial activity against Staphylococcus aureus ATCC 23235 assessed as chlorhexidine MIC at 200 ug/ml incubated for 48 hrs by checkerboard assay. The format is functional. As to conditions: dose 200 µg/ml. In short, it runs like this: as §2
Assay [22] relates to Streptococcus mutans. The experiment in a line: Potentiation of antimicrobial activity against Streptococcus mutans ATCC 25175 assessed as chlorhexidine MIC at 200 ug/ml incubated for 48 hrs by checkerboard assay. The format is functional. As to conditions: dose 200 µg/ml. In short, it runs like this:
as §2

Assay [23] has as its system Lactiplantibacillus plantarum. The experiment in a line: Potentiation of antimicrobial activity against Lactobacillus plantarum ATCC 8014 assessed as chlorhexidine MIC at 200 ug/ml incubated for 48 hrs by checkerboard assay. The format is functional. As to conditions: dose 200 µg/ml. In short, it runs like this:
as §2

The subject of assay [24] is Treponema denticola. The experiment in a line: Potentiation of antimicrobial activity against Treponema denticola ATCC 35405 assessed as chlorhexidine MIC at 200 ug/ml incubated for 48 hrs by checkerboard assay. The format is functional. As to conditions: dose 200 µg/ml. The gist of the method:
as §2

The test system of assay [25] is Staphylococcus aureus. The assay is described as follows: Synergistic antimicrobial activity against Staphylococcus aureus ATCC 23235 assessed as fractional inhibitory concentration at 50 ug/ml incubated for 48 hrs in presence of chlorhexidine by checkerboard assay. The format is functional. As to conditions: dose 50 µg/ml. The gist of the method: as §2
The test system of assay [26] is Staphylococcus aureus. The experiment in a line: Synergistic antimicrobial activity against Staphylococcus aureus ATCC 23235 assessed as fractional inhibitory concentration at 25 ug/ml incubated for 48 hrs in presence of chlorhexidine by checkerboard assay. The format is functional. As to conditions: dose 25 µg/ml. The gist of the method: as §2
For assay [27], the system named is Streptococcus mutans. The experiment in a line: Antibacterial activity against Streptococcus mutans ATCC 25175 assessed as inhibition of efflux pump by measuring increase in accumulation of ethidium bromide at 25 to 50 ug/ml and measured after 60 mins by fluorescence assay. The format is functional, organism-based. As to conditions: dose 25-50 µg/ml, DDE = dose-dependent effect. In short, it runs like this:
as §1

Assay [28] concerns Streptococcus mutans. The experiment in a line: Antibacterial activity against Streptococcus mutans ATCC 25175 assessed as inhibition of efflux pump by measuring increase in accumulation of ethidium bromide at 50 ug/ml and measured after 60 mins in presence of chlorhexidine by fluorescence assay. As to conditions: dose 50.0 µg/ml. The format is functional, organism-based. The gist of the method: as §1

Assay [29] relates to Streptococcus mutans. The experiment in a line: Synergistic antimicrobial activity against Streptococcus mutans ATCC 25175 assessed as fractional inhibitory concentration incubated for 48 hrs in presence of chlorhexidine by checkerboard assay. The format is functional. As to conditions: time 24 hrs; in the assay text read “24 hrs” for “48 hrs”. The gist of the method: as §2

Assay [30] concerns Streptococcus mutans. The assay is described as follows: Antibiofilm activity against Streptococcus mutans ATCC 25175 at 50 to 100 ug/ml measured after 24 hrs by crystal violet staining method. As to conditions: dose 50-100 µg/ml.

As usually defined, the MIC is the smallest concentration in the dilution series that meets the test's criterion for growth inhibition. Consider `N=C(NCCCCCCNC(=N)NC(=N)Nc1ccc(Cl)cc1)NC(=N)Nc1ccc(Cl)cc1` [CHLORHEXIDINE], for which, in the assay on Streptococcus mutans [1], the outcome was Active. The minimum inhibitory concentration (MIC) in the assay with Staphylococcus aureus [2] amounted to 2.5 µg/mL; in the assay with Streptococcus mutans [3] it was 1.25 µg/mL; in assay [4], 10 µg/mL; with Treponema denticola [5] it was 2.2 µg/mL.

`COc1c(OC)c(O)c2c(=O)cc(-c3ccc(O)cc3)oc2c1OC` [XANTHOMICROL]: the MIC is above 250 µg/mL in the assay on Staphylococcus aureus [6], 180 µg/mL (≈ 523 µM) in the assay with Streptococcus mutans [7] and 200 µg/mL (≈ 581 µM) in the assay on Treponema denticola [8].

Take `C=C1C[C@]23CC[C@@H]4C(CO)(CO)CC(=O)C[C@@]4(C)[C@@H]2CC[C@H]1C3`: the minimum inhibitory concentration (MIC) in the assay with Staphylococcus aureus [6] came out at 125 µg/mL (≈ 393 µM); in the assay with Streptococcus mutans [7], 140 µg/mL (≈ 440 µM); against Treponema denticola [8], 100 µg/mL (≈ 314 µM); with Staphylococcus aureus [9] it was 1.25 µg/mL; in the assay on Streptococcus mutans [10], 1.25 µg/mL; in assay [11], 10 µg/mL. Also, the MIC turned out to be 2.5 µg/mL in the assay on Treponema denticola [12]; 1.25 µg/mL in the assay with Staphylococcus aureus [13]; 0.6 µg/mL in the assay with Streptococcus mutans [14]; 10 µg/mL in [15]; 2.5 µg/mL with Treponema denticola [16]; 0.6 µg/mL in the assay with Staphylococcus aureus [17]. Besides, the minimum inhibitory concentration (MIC) in the assay on Streptococcus mutans [18] was 0.6 µg/mL; in [19], 10 µg/mL; in the assay on Treponema denticola [20], 2.5 µg/mL; with Staphylococcus aureus [21] it was 0.3 µg/mL; in the assay with Streptococcus mutans [22], 0.3 µg/mL; in assay [23], 2.5 µg/mL. Moreover, the MIC in the assay with Treponema denticola [24] amounted to 1.25 µg/mL. Also, the figures for the FIC in the assay on Staphylococcus aureus [25], in the assay on Staphylococcus aureus [26] and in the assay with Streptococcus mutans [29] were 0.9, 0.7 and 0.85, respectively. The Activity result in the assay with Streptococcus mutans [27] is “Dde”. Moreover, the outcome in the assay on Streptococcus mutans [28] and in the assay on Streptococcus mutans [30] was Active.
